Screening results (PubChem)
OX1R antag-1: antagonists of human orexin 1 receptor (OX1R); OX1R-expressing cells, FRET antagonist read-out; O43613; hit rate 1.8% among 330,000; inhibition, % at 6.6 µM; in the data active means inhibition mostly above about 38%, no sharp cut-off; inactive means mostly below about 40%
Target sequence (O43613 whole entry, looked up): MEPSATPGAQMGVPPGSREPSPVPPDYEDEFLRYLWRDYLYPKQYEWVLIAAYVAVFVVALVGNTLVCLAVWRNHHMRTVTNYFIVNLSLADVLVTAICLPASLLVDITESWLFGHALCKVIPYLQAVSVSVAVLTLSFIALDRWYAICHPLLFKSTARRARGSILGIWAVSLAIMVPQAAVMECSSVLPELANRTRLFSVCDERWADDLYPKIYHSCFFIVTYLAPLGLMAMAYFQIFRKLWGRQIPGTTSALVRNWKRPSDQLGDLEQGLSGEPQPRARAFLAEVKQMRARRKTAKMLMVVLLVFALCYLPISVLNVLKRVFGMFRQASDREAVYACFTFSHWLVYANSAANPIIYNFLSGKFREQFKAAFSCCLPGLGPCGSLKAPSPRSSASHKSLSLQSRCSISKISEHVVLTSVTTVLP
OX1R antag-2: antagonists of human orexin 1 receptor. CHO/OX1R cells, Fluo-8 calcium fluorescence, orexin A. hit rate 0.43% among 330,000. inhibition, % at 5 µM;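 active means inhibition above its plate's threshold, mean inhibition of all tested compounds on the plate plus 3 SD, cut at about 37% in these data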
CHO parental Ca: signal in parental CHO cells, OX1R antagonist counter-screen; hit rate 0.63% among 330,000; parental CHO-K1, ATP-induced calcium, Fluo-8 fluorescence; inhibition, % at 5.6 µM;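 active means inhibition above that plate's mean sample inhibition plus 3 SD, cut at about 26% in these data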
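Assay system – parental CHO cells · Reagent – ATP stimulus · Detection – intracellular calcium via Fluo-8 no-wash fluorescent dye · Evaluation – percent inhibition of ATP-evoked calcium rise, normalized to controls · Controls – ATP wells versus no-ATP DMSO wells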
MPTP block: permeability transition pore inhibition; hit rate 1.4% among 360,000; AID 602449; inhibition, % at 10 µM; isolated mouse mitochondria, Ca2+ swelling absorbance, 30 min;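 active means inhibition of 50% or more, scaled per plate between neutral and stimulator controls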
GPR7 antagonist: antagonists of human GPR7 (neuropeptides B/W receptor 1). GPR7-expressing cells, fluorescence antagonist assay. P48145. hit rate 1.1% among 290,000. inhibition, % at 4.4 µM; in the data active means inhibition above about 16%, passing the limit was not always enough;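 further: cells stimulated with the agonist NPW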
GPR7 antag cf: confirmation of human GPR7 antagonists; shares compounds with GPR7 antagonist; inhibition, % at 4.4 µM; GPR7-expressing cells, calcium fluorescence antagonist mode; hit rate 52% among 2,400; in the data active means inhibition above about 24%;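 further: stimulated with the GPR7 agonist NPW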
MCHR1 antag: MCHR1 (human) antagonism in GPR7 counter-screen; AID 2148; MCHR1-expressing cells, fluorescence antagonist assay; hit rate 62% among 2,400; shares compounds with GPR7 antagonist; inhibition, % at 4.4 µM; in the data active means inhibition above about 22%
Each line names hits and unclear results; the compound was inactive in the other large screens (follow-up assays come after a bar, where shown). Compounds with a hit are over-represented: about 3.8% of the library has one in this group of screens.

COc1ccc(CCN(C)C(=S)Nc2ccc(SC(F)F)cc2)cc1OC	GPR7 antagonist 39 | GPR7 antag cf inactive | MCHR1 antag inactive
COc1ccc(C(C[N+](=O)[O-])c2c(C)[nH]n(-c3ccccc3)c2=O)cc1 (configuration not stated)	none
CN(C)c1ccc(C#Cc2ccc3cc(CCCO)oc(=O)c3c2)cc1	none (no result: GPR7 antagonist)
CCOc1ccc(-n2c(SCc3nc(-c4ccc(C)cc4)no3)nnc2-c2ccncc2)cc1	GPR7 antagonist 37 | GPR7 antag cf 29 | MCHR1 antag 31
CN(C(=O)/C=C/c1ccc([N+](=O)[O-])s1)c1ccccc1	GPR7 antagonist 25 | GPR7 antag cf inactive | MCHR1 antag inactive
CN(Cc1ccco1)C(=O)CC[C@H]1O[C@@H](n2ccc(=O)[nH]c2=O)[C@H](O)[C@@H]1O	none (no result: OX1R antag-1, OX1R antag-2, CHO parental Ca, GPR7 antagonist)
CCCCn1nnc(NC(=O)c2ccc(-c3ccccc3[N+](=O)[O-])o2)n1	none
CCc1ccc(/C=C2/C(=O)N(C)C(=S)N2CC(=O)OC)s1	GPR7 antagonist 27 | GPR7 antag cf inactive | MCHR1 antag inactive
COc1cc(C(=O)N/N=C/c2sccc2C)cc(OC)c1OC	GPR7 antagonist 28 (no result: OX1R antag-1, OX1R antag-2, CHO parental Ca) | GPR7 antag cf 29 | MCHR1 antag 31
O=c1[nH]nc(SCc2ccccc2)n1C1CC2C=CC1C2 (configuration not stated)	none
COc1ccc(C(C(=O)NC2CCCCC2)N(C(=O)c2ccco2)c2ccccc2OC)cc1 (configuration not stated)	GPR7 antagonist 29 | GPR7 antag cf inactive | MCHR1 antag inactive
COC(=O)c1cc(NC(=O)c2c(-c3c(Cl)cccc3Cl)noc2C)ccc1N1CCOCC1	GPR7 antagonist 24 | GPR7 antag cf inactive | MCHR1 antag inactive
O=C(NC1CCSc2ccccc21)c1cccc(Br)c1 (configuration not stated)	GPR7 antagonist 27 | GPR7 antag cf inactive | MCHR1 antag inactive
CC(C)N(CC(O)COc1ccc(CC(N)=O)cc1)CC(O)COc1ccc(CC(N)=O)cc1 (configuration not stated)	none
Cc1cccn2c(CN[C@@H]3CCCC[C@H]3c3ccccc3)c(C(=O)N3CCOCC3)nc12	GPR7 antagonist 29 | GPR7 antag cf inactive | MCHR1 antag 25
N#Cc1ccc(CSc2nnc(Cc3cccs3)n2Cc2ccco2)cc1	GPR7 antagonist 25 | GPR7 antag cf 28 | MCHR1 antag inactive
COCCNC(=O)Cn1c(=O)n(CCCCCC(=O)NCc2ccc3c(c2)OCO3)c(=O)c2sccc21	GPR7 antagonist 29 (no result: MPTP block) | GPR7 antag cf inactive | MCHR1 antag inactive
CCCCN(C(=O)c1ccc(Cl)c(S(=O)(=O)N2CCOCC2)c1)c1c(N)n(CCC)c(=O)[nH]c1=O	none
Cc1cc(C[n+]2cc(Br)ccc2N)c2ncccc2c1	GPR7 antagonist 30 | GPR7 antag cf 29 | MCHR1 antag inactive
Cc1ccc(C(=O)N2CCCCC2)cc1S(=O)(=O)N1CCCCCC1	GPR7 antagonist 21 | GPR7 antag cf 25 | MCHR1 antag inactive
O=C(Nc1ccccc1)Nc1ccno1	GPR7 antagonist 27 | GPR7 antag cf inactive | MCHR1 antag inactive
COc1cc(-c2noc(C)c2/C=C/c2cccc([N+](=O)[O-])c2)cc(OC)c1OC	GPR7 antagonist 35 | GPR7 antag cf 46 | MCHR1 antag 65
COc1ccc(Nc2nnc(-c3ccc(C(N)=O)cc3)c3ccccc23)cc1	GPR7 antagonist 34 | GPR7 antag cf inactive | MCHR1 antag inactive
CC(CCC(=O)NN)C1CCC2C3CCC4CC(O)CCC4(C)C3CCC12C (configuration not stated)	none (no result: OX1R antag-1, OX1R antag-2, CHO parental Ca, GPR7 antagonist)
CO/N=C/Cc1c([N+](=O)[O-])c(C)nn1C	GPR7 antagonist 28 | GPR7 antag cf inactive | MCHR1 antag inactive
O=C1/C(=C\c2cc(Cl)c(O)c(Cl)c2)SC(=S)N1Cc1ccccc1	GPR7 antagonist 60 (no result: OX1R antag-1, OX1R antag-2, CHO parental Ca) | GPR7 antag cf 100 | MCHR1 antag 111
CCOc1ccc(CC(=O)Nc2nccs2)cc1OCC	none
Cc1cccc(C)c1NC(=O)C(c1ccccc1OC(F)(F)F)N1CCN(C)CC1 (configuration not stated)	none (no result: OX1R antag-1, OX1R antag-2, CHO parental Ca, GPR7 antagonist)
Cc1ncsc1CCC(=O)N1CCCC(Nc2ccc(C(C)C)cc2)C1 (configuration not stated)	none
Cc1cc(C[n+]2cc(Cl)ccc2N)c2ncccc2c1	GPR7 antagonist 23 | GPR7 antag cf 29 | MCHR1 antag 24
Cc1ccc(Nc2nnc(SC(C)C(=O)NCC3CCCO3)s2)cc1 (configuration not stated)	none (no result: GPR7 antagonist)
Cc1ccc(S(=O)(=O)Oc2ccc(/C=C3\C(=N)N4N=C(S(C)(=O)=O)SC4=NC3=O)cc2)cc1	GPR7 antagonist 30 | GPR7 antag cf inactive | MCHR1 antag inactive
CC(C)(C)c1ccc(C(=O)Nc2cccnc2)cc1	none
COC(=O)CCN(C1CCCCC1)S(=O)(=O)c1ccc(S(=O)(=O)NC2CCCCC2)cc1	GPR7 antagonist 40 | GPR7 antag cf 51 | MCHR1 antag 32
CCc1cccc(CC)c1NC(=O)CN1CC(C)SC1=NC1CCCCC1 (configuration not stated)	GPR7 antagonist 38 | GPR7 antag cf 55 | MCHR1 antag 33
Cc1nc(SCc2nc3ccccc3[nH]2)c2oc3ccc(Br)cc3c2n1	none (no result: GPR7 antagonist)
CCCCN1C(=O)c2ccc(C(=O)OCC(=O)N3CCN(c4ccccc4)CC3)cc2C1=O	none (no result: GPR7 antagonist)
Cc1cc(C(=O)OC(C(=O)Nc2ccc(C)c(Cl)c2)c2ccccc2)c(C)o1 (configuration not stated)	none
CCc1cc(SC#N)cc(CC)c1NC(=O)CCl	none
CN(C)c1cccc(C(=O)NCc2ccc3c(c2)OCO3)c1	GPR7 antagonist 36 | GPR7 antag cf inactive | MCHR1 antag inactive
O=C1c2cccc(OCC(=O)N3CCCc4ccccc43)c2CCN1Cc1ccc(F)cc1	GPR7 antagonist 28 | GPR7 antag cf 41 | MCHR1 antag 77
O=C1CCC(=O)c2ccc3c4c(ccc1c24)CC3	none (no result: OX1R antag-1, OX1R antag-2, CHO parental Ca, GPR7 antagonist)
O=C(NCc1cccnc1)c1cc(-c2ccc(Cl)cc2)oc1C(F)(F)F	GPR7 antagonist 34 | GPR7 antag cf 24 | MCHR1 antag inactive
C[n+]1c(/C=C/c2ccc3c(c2)OCO3)ccc2ccccc21	none
O=C1/C(=N\O)Cc2ccccc21	GPR7 antagonist 27 | GPR7 antag cf inactive | MCHR1 antag inactive
COc1ccccc1CN1CCNC(=O)C1CC(=O)NC1CCCCCC1 (configuration not stated)	none
OC(CON=C1c2ccccc2-c2ccccc21)CN1CCNCC1 (configuration not stated)	none
CN(C)c1ccc(CN2CCC(C(=O)NC(c3ccc(Cl)cc3)c3cnccn3)CC2)cc1 (configuration not stated)	none (no result: OX1R antag-1, OX1R antag-2, CHO parental Ca, GPR7 antagonist)
O=C(CCN1C(=O)/C(=C\c2ccccc2)SC1=S)N1CCCCC1	GPR7 antagonist 22 | GPR7 antag cf inactive | MCHR1 antag inactive
